From ChEMBL document CHEMBL1926577, “Novel 1,3,4-heterodiazole analogues: synthesis and in-vitro antitumor activity” (2012)

Legend:
Format in all cases: functional
[1] = Growth inhibition of human colon cancer cells after 48 hrs by coulter counter method; details: Cancer cell lines
Outline: (§1)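 NCI 60-line panel cells. Compound is dissolved in DMSO and diluted in phosphate-buffered saline, with final DMSO below 1%. It is added in duplicate wells to cultures at 6 × 10⁴ cells/ml and held at 37 °C, 5% CO₂, humidified, for 48 h. Cells are diluted 10-fold in saline, counted by Coulter counter and dilution-corrected. Vehicle controls contain PBS plus DMSO.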

[2] = Growth inhibition of human breast cancer cells after 48 hrs by coulter counter method; details: Cancer cell lines; outline: as §1
Melanoma cell = experiment: Growth inhibition of human Melanoma cells after 48 hrs by coulter counter method; outline: as §1
[3] = Growth inhibition of human renal cancer cells after 48 hrs by coulter counter method; details: Cancer cell lines; outline: as §1
[4] = Growth inhibition of human leukemia cells after 48 hrs by coulter counter method; details: Leukemia cell; outline: as §1
NSCLC = experiment: Growth inhibition of human NSCLC cells after 48 hrs by coulter counter method; outline: as §1
[5] = Growth inhibition of human CNS cancer cells after 48 hrs by coulter counter method; details: Cancer cell lines; outline: as §1
[6] = Growth inhibition of human ovarian cancer cells after 48 hrs by coulter counter method; details: Cancer cell lines; outline: as §1
[7] = Growth inhibition of human prostate cancer cells after 48 hrs by coulter counter method; details: Cancer cell lines; outline: as §1
786-0 = experiment: Growth inhibition of human 786-0 cells at 10 uM after 48 hrs by coulter counter method; details: 786-0, 48 h, read-out: GI
Outline: (§2)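 NCI 60-cell-line panel, single dose. Compound dissolved first in DMSO, then diluted in phosphate-buffered saline so that every final dilution held under 1% DMSO. Duplicate wells received cells at 6 × 10⁴ cells/ml. Controls held PBS/DMSO at the same dilution. Plates were incubated 48 h at 37 °C under 5% CO₂. Cells were then diluted 10-fold in saline and counted on a Coulter counter, with counts corrected for the dilution. Results are given as percent growth inhibition.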

UACC-257 = experiment: Growth inhibition of human UACC257 cells at 10 uM after 48 hrs by coulter counter method; details: UACC-257, 48 h, read-out: GI; outline: as §2
HL-60(TB) = experiment: Growth inhibition of human HL-60(TB) cells at 10 uM after 48 hrs by coulter counter method; details: HL-60, 48 h, read-out: GI
Outline: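 Single-dose screen on the NCI 60-line panel (leukemia subpanel). Compound is dissolved in DMSO and diluted in PBS, with final DMSO below 1%. Duplicate wells hold 6 × 10⁴ cells/ml at 37 °C, 5% CO₂, for 48 h. Cells are counted by Coulter counter after 10-fold saline dilution. Read-out is percent growth versus PBS/DMSO controls, expressed as % growth inhibition.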

SNB-19 = experiment: Growth inhibition of human SNB19 cells at 10 uM after 48 hrs by coulter counter method; details: SNB-19, 48 h, read-out: GI; outline: as §2
NCI/ADR-RES = experiment: Growth inhibition of human NCI/ADR-RES cells at 10 uM after 48 hrs by coulter counter method; details: read-out: GI; outline: as §2
RPMI-8226 = experiment: Growth inhibition of human RPMI8226 cells at 10 uM after 48 hrs by coulter counter method; details: RPMI-8226, 48 h, read-out: GI; outline: as §2
SK-MEL-2 = experiment: Growth inhibition of human SK-MEL-2 cells at 10 uM after 48 hrs by coulter counter method; details: SK-MEL-2, 48 h, read-out: GI; outline: as §2
SF-268 = experiment: Growth inhibition of human SF268 cells at 10 uM after 48 hrs by coulter counter method; details: SF-268, 48 h, read-out: GI; outline: as §2
BT-549 = experiment: Growth inhibition of human BT549 cells at 10 uM after 48 hrs by coulter counter method; details: BT-549, 48 h, read-out: GI; outline: as §2
SN12C = experiment: Growth inhibition of human SN12C cells at 10 uM after 48 hrs by coulter counter method; details: read-out: GI; outline: as §2
NCI-H322M = experiment: Growth inhibition of human NCI-H322M cells at 10 uM after 48 hrs by coulter counter method; details: read-out: GI; outline: as §2
HT-29 = experiment: Growth inhibition of human HT-29 cells at 10 uM after 48 hrs by coulter counter method; details: HT-29, 48 h, read-out: GI; outline: as §2
Malme-3M = experiment: Growth inhibition of human MALME-3M cells at 10 uM after 48 hrs by coulter counter method; details: read-out: GI; outline: as §2
TK-10 = experiment: Growth inhibition of human TK10 cells at 10 uM after 48 hrs by coulter counter method; details: TK-10, 48 h, read-out: GI; outline: as §2
MDA-MB-435 = experiment: Growth inhibition of human MDA-MB-435 cells at 10 uM after 48 hrs by coulter counter method; details: MDA-MB-435, 48 h, read-out: GI; outline: as §2
SK-MEL-28 = experiment: Growth inhibition of human SK-MEL-28 cells at 10 uM after 48 hrs by coulter counter method; details: SK-MEL-28, 48 h, read-out: GI; outline: as §2
MCF7 = experiment: Growth inhibition of human MCF7 cells at 10 uM after 48 hrs by coulter counter method; details: MCF7, 48 h, read-out: GI; outline: as §2
SR = experiment: Growth inhibition of human SR cells at 10 uM after 48 hrs by coulter counter method; details: read-out: GI; outline: as §2
SF-295 = experiment: Growth inhibition of human SF295 cells at 10 uM after 48 hrs by coulter counter method; details: SF-295, 48 h, read-out: GI; outline: as §2
OVCAR-8 = experiment: Growth inhibition of human OVCAR8 cells at 10 uM after 48 hrs by coulter counter method; details: OVCAR-8, 48 h, read-out: GI; outline: as §2
NCI-H226 = experiment: Growth inhibition of human NCI-H226 cells at 10 uM after 48 hrs by coulter counter method; details: NCI-H226, 48 h, read-out: GI; outline: as §2
A549 = experiment: Growth inhibition of human A549 cells at 10 uM after 48 hrs by coulter counter method; details: A549, 48 h, read-out: GI; outline: as §2
NCI-H23 = experiment: Growth inhibition of human NCI-H23 cells at 10 uM after 48 hrs by coulter counter method; details: NCI-H23, 48 h, read-out: GI; outline: as §2
HCT-15 = experiment: Growth inhibition of human HCT15 cells at 10 uM after 48 hrs by coulter counter method; details: HCT-15, 48 h, read-out: GI; outline: as §2
LOX IMVI = experiment: Growth inhibition of human LOXIMVI cells at 10 uM after 48 hrs by coulter counter method; details: read-out: GI; outline: as §2
K562 = experiment: Growth inhibition of human K562 cells at 10 uM after 48 hrs by coulter counter method; details: K562, 48 h, read-out: GI; outline: as §2
MDA-MB-468 = experiment: Growth inhibition of human MDA-MB-468 cells at 10 uM after 48 hrs by coulter counter method; details: MDA-MB-468, 48 h, read-out: GI; outline: as §2
UACC-62 = experiment: Growth inhibition of human UACC62 cells at 10 uM after 48 hrs by coulter counter method; details: UACC-62, 48 h, read-out: GI; outline: as §2
KM12 = experiment: Growth inhibition of human KM12 cells at 10 uM after 48 hrs by coulter counter method; details: KM12, 48 h, read-out: GI; outline: as §2
M14 = experiment: Growth inhibition of human M14 cells at 10 uM after 48 hrs by coulter counter method; details: M14, 48 h, read-out: GI; outline: as §2
EKVX = experiment: Growth inhibition of human EKVX cells at 10 uM after 48 hrs by coulter counter method; details: read-out: GI; outline: as §2
ACHN = experiment: Growth inhibition of human ACHN cells at 10 uM after 48 hrs by coulter counter method; details: read-out: GI; outline: as §2
MOLT-4 = experiment: Growth inhibition of human MOLT4 cells at 10 uM after 48 hrs by coulter counter method; details: MOLT-4, 48 h, read-out: GI; outline: as §2
PC-3 = experiment: Growth inhibition of human PC3 cells at 10 uM after 48 hrs by coulter counter method; details: PC-3, 48 h, read-out: GI; outline: as §2
HCT-116 = experiment: Growth inhibition of human HCT116 cells at 10 uM after 48 hrs by coulter counter method; details: HCT-116, 48 h, read-out: GI; outline: as §2
T47D = experiment: Growth inhibition of human T47D cells at 10 uM after 48 hrs by coulter counter method; details: read-out: GI; outline: as §2
IGROV-1 = experiment: Growth inhibition of human IGROV1 cells at 10 uM after 48 hrs by coulter counter method; details: IGROV-1, 48 h, read-out: GI; outline: as §2
UO-31 = experiment: Growth inhibition of human UO31 cells at 10 uM after 48 hrs by coulter counter method; details: UO-31, 48 h, read-out: GI; outline: as §2
CCRF-CEM = experiment: Growth inhibition of human CCRF-CEM cells at 10 uM after 48 hrs by coulter counter method; details: read-out: GI; outline: as §2
SK-MEL-5 = experiment: Growth inhibition of human SK-MEL-5 cells at 10 uM after 48 hrs by coulter counter method; details: SK-MEL-5, 48 h, read-out: GI; outline: as §2
A498 = experiment: Growth inhibition of human A498 cells at 10 uM after 48 hrs by coulter counter method; details: A498, 48 h, read-out: GI; outline: as §2
CAKI-1 = experiment: Growth inhibition of human Caki1 cells at 10 uM after 48 hrs by coulter counter method; details: CAKI-1, 48 h, read-out: GI; outline: as §2
SNB-75 = experiment: Growth inhibition of human SNB75 cells at 10 uM after 48 hrs by coulter counter method; details: SNB-75, 48 h, read-out: GI; outline: as §2
U-251 = experiment: Growth inhibition of human U251 cells at 10 uM after 48 hrs by coulter counter method; details: U-251, 48 h, read-out: GI; outline: as §2
NCI-H522 = experiment: Growth inhibition of human NCI-H522 cells at 10 uM after 48 hrs by coulter counter method; details: NCI-H522, 48 h, read-out: GI; outline: as §2
[8] = read-out: LC50 (the source's name)

## O=c1[nH]cc(F)c(=O)[nH]1 [FLUOROURACIL]
[1]
  GI50: 8.4 µM
  TGI: > 100 µM
[2]
  GI50: 76.4 µM
  TGI: > 100 µM
[2]; [8]
  CC50: > 100 µM
Melanoma cell
  TGI: > 100 µM
[3]
  GI50: 45.6 µM
  TGI: > 100 µM
[3]; [8]
  CC50: > 100 µM
[4]
  TGI: > 100 µM
[4]; [8]
  CC50: > 100 µM
NSCLC
  GI50: > 100 µM
  TGI: > 100 µM
NSCLC; [8]
  CC50: > 100 µM
[5]
  TGI: > 100 µM
[5]; [8]
  CC50: > 100 µM
[6]
  GI50: 61.4 µM
  TGI: > 100 µM
[7]
  GI50: 22.7 µM
  TGI: > 100 µM

## NC1=CC(N)=NC2OC(c3ccccc3)=NN12 (stereo not given)
786-0
  inhibition of growth at 10 µM: < 10%
UACC-257
  inhibition of growth at 10 µM: < 10%
HL-60(TB)
  inhibition of growth at 10 µM: 15.6%
SNB-19
  inhibition of growth at 10 µM: < 10%
NCI/ADR-RES
  inhibition of growth at 10 µM: < 10%
RPMI-8226
  inhibition of growth at 10 µM: < 10%
SK-MEL-2
  inhibition of growth at 10 µM: < 10%
SF-268
  inhibition of growth at 10 µM: < 10%
BT-549
  inhibition of growth at 10 µM: < 10%
SN12C
  inhibition of growth at 10 µM: < 10%
NCI-H322M
  inhibition of growth at 10 µM: < 10%
HT-29
  inhibition of growth at 10 µM: < 10%
Malme-3M
  inhibition of growth at 10 µM: < 10%
TK-10
  inhibition of growth at 10 µM: < 10%
MDA-MB-435
  inhibition of growth at 10 µM: < 10%
SK-MEL-28
  inhibition of growth at 10 µM: < 10%
MCF7
  inhibition of growth at 10 µM: < 10%
SR
  inhibition of growth at 10 µM: 10.4%
SF-295
  inhibition of growth at 10 µM: 15.6%
OVCAR-8
  inhibition of growth at 10 µM: < 10%
NCI-H226
  inhibition of growth at 10 µM: < 10%
A549
  inhibition of growth at 10 µM: < 10%
NCI-H23
  inhibition of growth at 10 µM: < 10%
HCT-15
  inhibition of growth at 10 µM: < 10%
LOX IMVI
  inhibition of growth at 10 µM: < 10%
K562
  inhibition of growth at 10 µM: < 10%
MDA-MB-468
  inhibition of growth at 10 µM: < 10%
UACC-62
  inhibition of growth at 10 µM: < 10%
KM12
  inhibition of growth at 10 µM: < 10%
M14
  inhibition of growth at 10 µM: < 10%
EKVX
  inhibition of growth at 10 µM: < 10%
ACHN
  inhibition of growth at 10 µM: < 10%
MOLT-4
  inhibition of growth at 10 µM: 10.4%
PC-3
  inhibition of growth at 10 µM: < 10%
HCT-116
  inhibition of growth at 10 µM: < 10%
T47D
  inhibition of growth at 10 µM: < 10%
IGROV-1
  inhibition of growth at 10 µM: < 10%
UO-31
  inhibition of growth at 10 µM: 27%
CCRF-CEM
  inhibition of growth at 10 µM: < 10%
SK-MEL-5
  inhibition of growth at 10 µM: < 10%
A498
  inhibition of growth at 10 µM: < 10%
CAKI-1
  inhibition of growth at 10 µM: < 10%
SNB-75
  inhibition of growth at 10 µM: < 10%
U-251
  inhibition of growth at 10 µM: < 10%
NCI-H522
  inhibition of growth at 10 µM: < 10%
